Consider one compound from ChEMBL document CHEMBL2062484, “Design of barbiturate-nitrate hybrids that inhibit MMP-9 activity and secretion” (J Med Chem, 2012).

For data set [1], the target named is 72 kDa type IV collagenase (Homo sapiens, UniProt P08253). The experiment in a line: Inhibition of p-aminophenylmercuric acetate stimulated human recombinant MMP-2 using (7-methoxycoumarin-4-yl)-acetyl-pro-Leu-Gly-Leu-(3-(2,4-dinitrophenyl)-L-2,3-diaminopropionyl)-Ala-Arg-NH2 as substrate after 45 mins by fluorogenic assay.
Data set [2] deals with Matrix metalloproteinase-9 (Homo sapiens, UniProt P14780). The experiment in a line: Inhibition of p-aminophenylmercuric acetate stimulated human recombinant MMP-9 using (7-methoxycoumarin-4-yl)-acetyl-pro-Leu-Gly-Leu-(3-(2,4-dinitrophenyl)-L-2,3-diaminopropionyl)-Ala-Arg-NH2 as substrate after 45 mins by fluorogenic assay.
Data set [3] relates to Caco-2. The experiment in a line: Induction of nitrite release in human Caco2 cells at 200 uM after 24 hrs by Griess assay. The class given is functional, cell-based. The procedure, abridged: (§1)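 Compounds incubated 24 h with Caco-2 monolayers at 200 or 10 μM (n = 3). Supernatant nitrite read by Griess reaction (sulfanilamide 2% plus N-1-naphthylethylenediamine) at 4 °C, 45 min shaking, A540; nitrate measured after VCl3 reduction. Quantified against sodium nitrite/nitrate standards 3−200 μM; NOx = nitrite + nitrate.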
(The Griess reaction detects nitrite, a stable product of nitric oxide.)

For data set [4], the system named is Caco-2. Briefly: Induction of nitrate release in human Caco2 cells at 200 uM after 24 hrs by Griess assay. It counts as functional, cell-based. In a few lines: as §1
Data set [5] deals with HT-1080. The experiment in a line: Inhibition of PMA-stimulated MMP-9 secretion in human HT1080 cells at 100 uM after 24 hrs by gelatin zymography. The class given is functional. In a few lines:
(§2)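 HT1080 at ~75% confluence switched to serum-free medium, pretreated 3 h with compound (100 μM; DMSO ≤0.1%), then PMA 10 μM for 24 h at 37 °C. Cleared supernatants loaded at equal protein on 2% gelatin SDS-PAGE, Triton washed, developed 48 h at 37 °C in Tris pH 7.5/CaCl2 buffer, Coomassie stained; gelatinolytic bands quantified by densitometry relative to stimulated control.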

In data set [6] the test system is HT-1080. The experiment in a line: Inhibition of PMA-stimulated MMP-2 secretion in human HT1080 cells at 100 uM after 24 hrs by gelatin zymography. The class given is functional, cell-based. The procedure, abridged:
as §2

A short description of data set [7]: Cytotoxicity against human Caco2 cells assessed as cell viability after 24 hrs by MTT assay. It counts as cell-based. The conditions noted are these: Caco-2 cells. The procedure, abridged: (§3)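 Cells seeded (Caco-2 8 × 10³/well, HT1080 12 × 10⁴/well), grown to 70% confluence, serum-starved 1 h, then exposed to compound at 0.1−200 μM (eight levels) serum-free for 24 h. MTT 0.5 mg/mL for 3 h at 37 °C, formazan dissolved in DMSO, OD 540 nm; viability as % of untreated. CC50 from sigmoidal fits; three experiments, triplicate wells.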
On the technique in general: Tetrazolium assays rely on reduction of a dye to a coloured formazan, in cell work by metabolically active cells.

The nature of data set [8]: Cytotoxicity against human HT1080 cells assessed as cell viability after 24 hrs by MTT assay. The conditions noted are these: HT-1080 cells. The class given is cell-based. In a few lines: as §3
Data set [9] is described as follows: Cytotoxicity against human Caco2 cells assessed as inhibition of cell viability at 200 uM after 24 hrs by MTT assay. It counts as cell-based. The settings on record: Caco-2 cells, read-out: INH. In a few lines: as §3
Data set [10] relates to Caco-2. The experiment in a line: Induction of apoptosis in human Caco2 cells assessed as increase in apoptotic cell population at 10 uM after 24 hrs by Annexin V FITC staining based flow cytometry. The conditions noted are these: caco-2, 24 h. The procedure, abridged:
(§4)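 Cells at 80% confluence in T25 flasks treated 24 h serum-free with compound (10 μM); vehicle-only controls. Cells washed in Hepes pH 7.4/NaCl/CaCl2 binding buffer, double-stained with Annexin V-FITC and propidium iodide 15 min at room temperature in dark, read by flow cytometry within 5 min; expressed as % of control fluorescence.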

In data set [11] the test system is Caco-2. The experiment in a line: Induction of apoptosis in human Caco2 cells assessed as increase in necrotic cell population at 10 uM after 24 hrs by Annexin V FITC staining based flow cytometry. The conditions noted are these: caco-2, 24 h. The procedure, abridged: as §4
(In general: Flow cytometry measures light scatter and fluorescence of single cells or particles in a stream.)

For data set [12], the system named is HT-1080. Briefly: Induction of apoptosis in human HT1080 cells assessed as increase in apoptotic cell population at 10 uM after 24 hrs by Annexin V FITC staining based flow cytometry. The settings on record: ht-1080, 24 h. In a few lines: as §4
Data set [13] concerns HT-1080. Briefly: Induction of apoptosis in human HT1080 cells assessed as increase in necrotic cell population at 10 uM after 24 hrs by Annexin V FITC staining based flow cytometry. The settings on record: ht-1080, 24 h. The procedure, abridged:
as §4

The subject of data set [14] is Caco-2. Briefly: Inhibition of IL1beta/TNFalpha-stimulated MMP-9 secretion in human Caco2 cells at 10 uM after 24 hrs by densitometric analysis. The class given is functional, cell-based. The procedure, abridged: (§5)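 Near-confluent (~75%) Caco-2 switched to serum-free medium, pretreated 30 min with compound (10 μM, DMSO <1%), then TNF-α and IL-1β 10 ng/mL for 24 h at 37 °C. Cleared supernatants normalized by Bradford protein, run on 2% gelatin SDS-PAGE, Triton washed, developed 48 h at 37 °C in Tris pH 7.5/CaCl2 buffer, Coomassie stained; lysis bands quantified by densitometry as % of cytokine-only control.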

The test system of data set [15] is Caco-2. Briefly: Inhibition of IL1beta/TNFalpha-stimulated MMP-2 secretion in human Caco2 cells at 10 uM after 24 hrs by densitometric analysis. The class given is functional, cell-based. In a few lines:
as §5

Data set [16] relates to Caco-2. Briefly: Inhibition of PMA-stimulated human Caco2 cells migration through matrigel membrane at 10 uM after 48 hrs by light microscopic analysis. The class given is functional. The settings on record: Caco-2, 48 h. In a few lines: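 Matrigel-coated invasion chamber inserts, 8 μm pore membrane, 0.5 mL of 2 × 10⁵ Caco-2 cells/mL; stimulated with HGF (100 or 500 ng/mL) or PMA (10 μM) with compound (100 nM or 10 μM); 48 h invasion at 37 °C, 5% CO2. Non-invading cells swabbed off, lower-surface cells Diff-Quik stained and counted by light microscopy; normalized to stimulated control; duplicates.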

The source made the active and inactive calls. No cut-off for these calls is given here.

Matrix metalloproteinase-9, sequence (P14780 whole entry): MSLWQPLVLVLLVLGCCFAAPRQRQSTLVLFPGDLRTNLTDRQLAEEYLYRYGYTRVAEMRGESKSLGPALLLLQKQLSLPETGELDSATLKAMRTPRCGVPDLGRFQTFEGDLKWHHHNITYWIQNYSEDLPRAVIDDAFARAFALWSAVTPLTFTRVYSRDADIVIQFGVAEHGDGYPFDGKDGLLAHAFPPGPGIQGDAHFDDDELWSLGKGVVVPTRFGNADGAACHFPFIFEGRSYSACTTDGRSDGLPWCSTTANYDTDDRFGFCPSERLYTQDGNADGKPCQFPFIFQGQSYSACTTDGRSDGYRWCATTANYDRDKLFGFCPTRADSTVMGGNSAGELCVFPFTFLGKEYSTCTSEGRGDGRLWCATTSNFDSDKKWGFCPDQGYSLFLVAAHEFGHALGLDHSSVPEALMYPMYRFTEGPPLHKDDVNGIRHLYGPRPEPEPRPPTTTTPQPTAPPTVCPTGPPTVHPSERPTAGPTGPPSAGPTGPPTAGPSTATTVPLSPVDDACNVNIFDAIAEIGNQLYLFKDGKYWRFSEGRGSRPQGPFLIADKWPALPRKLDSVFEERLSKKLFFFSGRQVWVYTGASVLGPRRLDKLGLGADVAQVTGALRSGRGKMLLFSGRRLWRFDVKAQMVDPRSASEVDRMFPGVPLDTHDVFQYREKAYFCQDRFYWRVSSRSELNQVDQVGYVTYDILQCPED
72 kDa type IV collagenase, sequence (P08253 whole entry): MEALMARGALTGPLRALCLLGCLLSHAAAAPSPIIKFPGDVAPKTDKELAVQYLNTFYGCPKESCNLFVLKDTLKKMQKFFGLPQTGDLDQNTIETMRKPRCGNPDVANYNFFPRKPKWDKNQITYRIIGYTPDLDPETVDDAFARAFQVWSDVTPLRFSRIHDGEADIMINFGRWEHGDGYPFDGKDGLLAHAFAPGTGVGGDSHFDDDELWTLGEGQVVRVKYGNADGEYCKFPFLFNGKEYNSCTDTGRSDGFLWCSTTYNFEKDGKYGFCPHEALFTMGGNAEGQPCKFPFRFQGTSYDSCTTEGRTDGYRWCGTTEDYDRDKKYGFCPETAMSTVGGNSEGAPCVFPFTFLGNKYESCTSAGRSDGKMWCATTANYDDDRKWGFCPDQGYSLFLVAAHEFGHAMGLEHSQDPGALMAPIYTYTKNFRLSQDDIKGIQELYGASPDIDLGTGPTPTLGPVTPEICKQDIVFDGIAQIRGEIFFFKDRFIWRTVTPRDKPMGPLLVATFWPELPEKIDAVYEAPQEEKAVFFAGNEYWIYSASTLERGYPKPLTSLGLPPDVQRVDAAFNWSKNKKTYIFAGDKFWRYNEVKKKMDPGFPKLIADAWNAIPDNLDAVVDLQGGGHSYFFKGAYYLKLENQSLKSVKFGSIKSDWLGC

As for `O=C1NC(=O)C(c2ccc(Oc3ccccc3)cc2)(N2CCC(CCO[N+](=O)[O-])CC2)C(=O)N1`, the IC50 – broadly, the concentration that gives 50% inhibition – amounted to 0.158 µM in [1] and 0.152 µM in [2]. In addition, the outcome in [3] and in data set [4] was Active. For the same compound, the inhibition result in data set [5], in data set [6] and in [14] was “Active” in each case. In addition, the CC50 (usually the concentration at which the toxic effect on the cells reaches its halfway point) at 24 h in data set [7] is above 200 µM; in data set [8] it was 78.7 µM. Besides, the cytotoxicity at 24 h, 200 µM in data set [9] amounted to 100%. For the same compound, the Activity entry in data set [10], in data set [11], in data set [12] and in data set [13] was “Non-toxic” each time. Besides, the inhibition (in general, the drop in the measured response relative to a control, in per cent) in [15] is “inactive”. The same compound showed an inhibition at 10 µM in data set [16] of 44.5%.
